Assay outcomes as filed in PubChem BioAssay.
Sampled rows, rich in hits. Any-hit rate of the full collection: about 4.6%.
TAAR1 antagonist – human TAAR1 antagonists, primary screen, Fluo-8 calcium fluorescence, CHO RD-HGA16 cells; antagonist; inhibition, % at 3 µM; 360,000 compounds, 1.5% hits;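 active = inhibition above a per-plate cutoff, the mean inhibition of test compounds on that plate plus 3 SD, cut at about 49% in these data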
Target sequence (Q96RJ0 whole entry, looked up): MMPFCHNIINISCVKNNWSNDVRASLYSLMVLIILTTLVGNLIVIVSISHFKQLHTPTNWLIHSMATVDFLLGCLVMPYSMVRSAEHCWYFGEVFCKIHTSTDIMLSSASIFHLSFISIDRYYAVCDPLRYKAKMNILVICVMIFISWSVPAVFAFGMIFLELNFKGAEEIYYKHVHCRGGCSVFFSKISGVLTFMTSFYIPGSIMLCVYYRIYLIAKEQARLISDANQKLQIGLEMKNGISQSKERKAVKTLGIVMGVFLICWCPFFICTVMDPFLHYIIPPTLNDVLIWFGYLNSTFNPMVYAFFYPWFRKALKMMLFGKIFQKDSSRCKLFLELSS
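Assay system: CHO-derived RD-HGA16 cells stably expressing human TAAR1 plus Gα16. Timing: 140 s kinetic read after compound, 140 s after agonist. Technique: kinetic Fluo-8 calcium fluorescence measurement. Measure: % inhibition of agonist calcium response.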
CHO parental Ca – ATP-evoked calcium signal inhibitors, parental CHO, primary screen, counter-screen for OX1R antagonist project, cell-based, fluorescence, Fluo-8 calcium dye; parental CHO-K1, ATP-induced calcium, Fluo-8 fluorescence; 330,000 compounds, 0.63% hits; inhibition, % at 5.6 µM;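 active = inhibition above that plate's mean sample inhibition plus 3 SD, cut at about 26% in these data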
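material = parental CHO cells | also added = ATP as calcium-mobilizing challenge | dosing = single point at 5.6 µM | detection = intracellular calcium via Fluo-8 no-wash fluorescent dye | read-out = % inhibition | benchmarks = low control ATP plus DMSO, high control DMSO only | repeats = one well per compound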
GPR7 antagonist – GPR7 receptor antagonists, primary screen, cell-based, fluorescence, single concentration. Neuropeptides B/W receptor type 1 (Homo sapiens), P48145. GPR7-expressing cells, fluorescence antagonist assay. inhibition, % at 4.4 µM. 290,000 compounds, 1.1% hits; in the data active = inhibition above about 16%, passing the limit was not always enough;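 note: cells stimulated with the agonist NPW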
OX1R antag-1 – antagonists of human orexin 1 receptor (OX1R) | inhibition, % at 6.6 µM | Orexin/Hypocretin receptor type 1 (Homo sapiens), O43613 | 330,000 compounds, 1.8% hits | OX1R-expressing cells, FRET antagonist read-out; in the data active = inhibition mostly above about 38%, no sharp cut-off; inactive = mostly below about 40%
Target sequence (O43613 whole entry, looked up): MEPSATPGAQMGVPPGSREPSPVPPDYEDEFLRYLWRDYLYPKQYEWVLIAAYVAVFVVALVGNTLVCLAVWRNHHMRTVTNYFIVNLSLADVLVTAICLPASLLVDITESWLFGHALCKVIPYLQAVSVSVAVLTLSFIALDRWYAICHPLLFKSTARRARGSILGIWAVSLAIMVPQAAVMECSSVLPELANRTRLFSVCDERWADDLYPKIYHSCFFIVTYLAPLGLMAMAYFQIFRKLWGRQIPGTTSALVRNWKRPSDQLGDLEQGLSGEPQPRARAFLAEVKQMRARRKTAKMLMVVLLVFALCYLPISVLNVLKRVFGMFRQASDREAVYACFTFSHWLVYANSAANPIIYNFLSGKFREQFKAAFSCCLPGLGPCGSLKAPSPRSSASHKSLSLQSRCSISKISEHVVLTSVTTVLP
OX1R antag-2 – OX1R (HCRTR1) antagonists, primary screen, fluorescence, CHO/OX1R cells, Fluo-8 calcium, orexin A. Orexin/Hypocretin receptor type 1 (Homo sapiens), O43613. Fluo-8 calcium fluorescence. inhibition, % at 5 µM. 330,000 compounds, 0.43% hits;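 active = inhibition above its plate's threshold, mean inhibition of all tested compounds on the plate plus 3 SD, cut at about 37% in these data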
TAAR1 ag – human TAAR1 agonists, primary screen, Fluo-8 calcium fluorescence, CHO RD-HGA16 cells; vehicle wells 0%, saturating PEA agonist 100%; AID 624467, 2012; activation, % at 3 µM; 360,000 compounds, 0.99% hits;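 active = activation above the mean activation of all test compounds in the run plus 3 SD, cut at about 38% in these data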
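Test system: RD-HGA16 (CHO) cells co-expressing Gα16 and hTAAR1 | Doses: Single dose, 3 µM | Schedule: 17-24 h seeding, 75 min 37 °C dye, 30 min RT | Evaluation: % activation from peak over basal fluorescence ratio, DMSO-to-PEA scaled | Technique: Kinetic Fluo-8 calcium fluorescence | Benchmarks: Low control DMSO, high control PEA (EC100)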
OX1R HTRF confirm – OX1R (HCRTR1) antagonists, confirmation, cell-based, HTRF; shares compounds with OX1R antag-1; OX1R-expressing cells, HTRF antagonist assay; inhibition, % at 6.6 µM; 1,800 compounds, 49% hits; in the data active = inhibition above about 55%;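 note: CHO cells expressing OX1R stimulated with orexin A at about EC80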
CHO-K1 HTRF – signal inhibition in parental CHO-K1 cells, counter-screen for OX1R antagonist project, cell-based, HTRF. shares compounds with OX1R antag-1. HTRF counterscreen. inhibition, % at 6.6 µM. 1,800 compounds, 48% hits; in the data active = inhibition above about 17%
Each line names hits and unclear results; the compound was inactive in the other large screens (follow-up assays come after a bar, where shown).

COc1ccc(NC(=O)CN(Cc2ccccc2)Cc2ccccc2)cc1S(N)(=O)=O	none
CN(C)/C=C1/Oc2c(ccc3ccccc23)C1=O	OX1R antag-1 88 | OX1R HTRF confirm 85 | CHO-K1 HTRF inactive
CCOc1[nH]n(-c2ccc(Cl)cc2)c(=O)c1C=Nc1ccc(C)cc1	none (no result: TAAR1 antagonist, CHO parental Ca, OX1R antag-1, OX1R antag-2, TAAR1 ag)
O=[N+]([O-])c1cccc(OCc2cn3cccnc3n2)c1	OX1R antag-1 129.7 | OX1R HTRF confirm inactive | CHO-K1 HTRF 27.4
COc1ccc(NC(=S)N(CCc2ccc(OC)c(OC)c2)Cc2ccccn2)cc1	none
CC1=C(C(=O)N2CCCCCC2)CC(CC(=O)NCC2CCCCC2)C(=O)N1CCCN1CCCC1=O (stereo not drawn)	none (no result: CHO parental Ca, GPR7 antagonist, OX1R antag-1, OX1R antag-2)
CNc1c(C(=O)O)ccc2c1C(=O)c1ccccc1C2=O	OX1R antag-1 111 | OX1R HTRF confirm 62 | CHO-K1 HTRF 86
O=C(c1ccccn1)N1CCCC(N2CCN(Cc3ccc4c(c3)OCO4)CC2)C1 (stereo not drawn)	none
Clc1ccc(Nc2nnc(-c3ccc4c(c3)OCO4)o2)cc1	none (no result: CHO parental Ca, GPR7 antagonist, OX1R antag-1, OX1R antag-2)
CC(C)c1cc(C(=O)Nc2cc(Cl)ccc2O)no1	none
COc1cc(NC(=O)[C@@H]2CCCN2S(=O)(=O)c2cccc3cccnc23)cc(OC)c1OC	none (no result: GPR7 antagonist)
CN(C)CCC1CCN(c2cc(C#N)c(C#N)cc2[N+](=O)[O-])CC1	OX1R antag-1 118 | OX1R HTRF confirm inactive | CHO-K1 HTRF 54
CCCCC(=O)N/N=C/c1ccc(-c2ccc([N+](=O)[O-])cc2)o1	OX1R antag-1 102 | OX1R HTRF confirm inactive | CHO-K1 HTRF inactive
COCCCNC(=O)[C@@H](Cc1ccccc1)NC(=O)[C@H]1O[C@@H](n2ccc(=O)[nH]c2=O)[C@H](O)[C@@H]1O	none (no result: CHO parental Ca, GPR7 antagonist, OX1R antag-1, OX1R antag-2)
O=C(CSc1ccc(-c2cccs2)nn1)c1cccs1	OX1R antag-1 111 | OX1R HTRF confirm 95 | CHO-K1 HTRF inactive
CCN1CCN(C(=O)c2cc3cc4cc(OC)ccc4nc3s2)CC1	OX1R antag-1 109.7 | OX1R HTRF confirm inactive | CHO-K1 HTRF inactive
c1cncc(-c2nc(NCC3COc4ccccc4O3)c3ccccc3n2)c1 (stereo not drawn)	TAAR1 antagonist 54, OX1R antag-1 95 | OX1R HTRF confirm 56 | CHO-K1 HTRF inactive
NC(=O)c1cccc2cc3ccccc3cc12	OX1R antag-1 76.9 | OX1R HTRF confirm inactive | CHO-K1 HTRF inactive
CN1/C(=C\C(=O)C(F)F)C(C)(C)c2ccccc21	none
COc1ccccc1NC(=O)c1nn(-c2ccc(Cl)cc2)ccc1=O	none
Cc1csc(NC(=O)c2cnc3ccccc3n2)n1	OX1R antag-1 113 | OX1R HTRF confirm inactive | CHO-K1 HTRF 48
CNC(=S)N1CCN(c2ccc([N+](=O)[O-])cc2)CC1	none
O=C(NCc1ccco1)c1ccc(Cl)c(S(=O)(=O)Nc2ccccc2)c1	none
Cc1c(NC(=O)c2ccc(S(=O)(=O)Nc3ccccc3F)cc2)c(=O)n(-c2ccccc2)n1C	none (no result: GPR7 antagonist)
CCOC(=O)COc1ccc2cc(C(=O)OCC)c(=O)oc2c1	OX1R antag-1 110 | OX1R HTRF confirm inactive | CHO-K1 HTRF 38
COC(=O)[C@]12CCCCC=C1N(CCC1=CCCCC1)C(=O)[C@H](CC(=O)NCc1ccccc1)C2	none (no result: CHO parental Ca, GPR7 antagonist, OX1R antag-1, OX1R antag-2)
CN(Cc1cccc2cnccc12)C(=O)c1cc(COc2ccc(F)cc2F)on1	none (no result: CHO parental Ca, OX1R antag-1, OX1R antag-2)
COc1cccc(/C=C2\Oc3ccc(O)cc3C2=O)c1O	OX1R antag-1 95 | OX1R HTRF confirm 93 | CHO-K1 HTRF inactive
CCS(=O)(=O)CCSc1nc2ccccc2s1	none
N#C/C(=C\c1ccc([N+](=O)[O-])cc1)c1ccccn1	OX1R antag-1 121.0 | OX1R HTRF confirm inactive | CHO-K1 HTRF 51.1
CCOc1ccc(NC2OCC(O)C(O)C2O)c([N+](=O)[O-])c1 (stereo not drawn)	OX1R antag-1 82 | OX1R HTRF confirm inactive | CHO-K1 HTRF 31
CC1CCN(CCNC(=O)CN(C)S(=O)(=O)c2cccc3nsnc23)CC1	OX1R antag-1 149 | OX1R HTRF confirm inactive | CHO-K1 HTRF 29
CCOc1ccc(-c2cc(N)n(S(=O)(=O)c3ccc(OC)c(OC)c3)n2)cc1	none
COC(=O)c1cc(=O)c2c(C)nc(C(Cl)(Cl)Cl)nc2[nH]1	OX1R antag-1 79.0 | OX1R HTRF confirm inactive | CHO-K1 HTRF inactive
COc1ccc(-n2nc([N+](=O)[O-])c(=NCCc3ccc(OC)c(OC)c3)n2O)cc1	OX1R antag-1 84.4 | OX1R HTRF confirm inactive | CHO-K1 HTRF 54.5
O=[N+]([O-])c1ccc(S(=O)(=O)N(CCCN2CCOCC2)Cc2cccs2)cc1	OX1R antag-1 86 | OX1R HTRF confirm inactive | CHO-K1 HTRF 43
C[C@H](O)[C@@H]1C(=O)N2CCc3c([nH]c4ccccc34)[C@@H]2C[C@@H]1N(C)C(=O)Nc1ccc(Br)cc1	none (no result: CHO parental Ca, GPR7 antagonist, OX1R antag-1, OX1R antag-2)
COc1ccc(C(=O)OCC(=O)N2CCCCC2)cc1[N+](=O)[O-]	none
Cc1c(Cl)cccc1NC(=O)c1cc(-c2ccccc2O)n[nH]1	OX1R antag-1 80.7 | OX1R HTRF confirm inactive | CHO-K1 HTRF inactive
COC(=O)[C@H](CO)N1C(=O)[C@@H]2[C@H](C1=O)C1C=C[C@H]2C1	none (no result: CHO parental Ca, GPR7 antagonist, OX1R antag-1, OX1R antag-2)
CN1C/C(=C/c2cccnc2)C(=O)/C(=C/c2cccnc2)C1	none
Cc1nc2ccc(NC(=O)c3ccc(Cl)c(NC(=O)c4cccs4)c3)cc2s1	OX1R antag-1 81 | OX1R HTRF confirm inactive | CHO-K1 HTRF inactive
COCCCNC(=O)c1c(N)n(-c2ccc3c(c2)OCO3)c2nc3ccccc3nc12	OX1R antag-1 104 | OX1R HTRF confirm inactive | CHO-K1 HTRF inactive
O=C1C(NS(=O)(=O)c2ccc(Cl)cc2)=C(N2CCCCC2)C(=O)c2ccccc21	OX1R antag-1 111 | OX1R HTRF confirm inactive | CHO-K1 HTRF 41
Cc1cc(C)c(C)c(S(=O)(=O)N2CCCN(C)CC2)c1C	none
